Activity calls are given as the source filed them. The rule behind the calls is not given here.
How the values were obtained:
[1] = molecular target: T1, RAS guanyl-releasing protein 1 (Homo sapiens) (UniProt O95267); test: Displacement of [3H]PDBu from full length MBP-tagged human RasGRP1 expressed in Escherichia coli BL21 (DE3) after 5 mins in presence of phosphatidylserine by scintillation counting
T1 sequence (whole entry): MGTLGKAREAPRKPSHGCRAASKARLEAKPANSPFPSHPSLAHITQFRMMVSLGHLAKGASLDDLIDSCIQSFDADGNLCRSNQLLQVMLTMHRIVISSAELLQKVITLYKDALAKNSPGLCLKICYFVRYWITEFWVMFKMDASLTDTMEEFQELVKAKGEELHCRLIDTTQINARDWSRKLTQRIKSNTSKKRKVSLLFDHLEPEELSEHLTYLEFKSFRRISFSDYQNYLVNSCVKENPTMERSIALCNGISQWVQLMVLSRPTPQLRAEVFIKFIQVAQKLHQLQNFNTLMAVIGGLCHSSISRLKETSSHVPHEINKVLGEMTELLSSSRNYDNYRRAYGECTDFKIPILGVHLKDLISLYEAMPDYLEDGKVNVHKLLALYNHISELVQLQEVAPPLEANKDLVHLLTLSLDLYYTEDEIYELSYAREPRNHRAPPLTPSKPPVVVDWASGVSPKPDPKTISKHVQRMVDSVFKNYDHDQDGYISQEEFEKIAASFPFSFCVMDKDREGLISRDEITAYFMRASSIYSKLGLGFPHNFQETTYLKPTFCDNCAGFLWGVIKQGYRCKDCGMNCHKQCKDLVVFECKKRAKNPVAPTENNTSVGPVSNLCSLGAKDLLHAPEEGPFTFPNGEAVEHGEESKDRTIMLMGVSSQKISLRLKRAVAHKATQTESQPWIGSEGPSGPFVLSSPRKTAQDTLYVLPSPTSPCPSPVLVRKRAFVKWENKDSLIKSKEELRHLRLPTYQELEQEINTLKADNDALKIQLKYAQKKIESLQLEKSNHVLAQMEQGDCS
Summary of the method: (§1)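 Competition of [3H]PDBu binding by polyethylene glycol precipitation, with 100 µg/ml phosphatidylserine and ≤0.003% Triton X-100, 5 min at 37 °C. Proteins: full-length purified human PKCα, PKCε; full-length RasGRP1; MBP-RasGRP3 from E. coli BL21(DE3) induced with 0.3 mM IPTG 6 h at room temperature. Ki mean ± SEM of ≥2 experiments, triplicate points.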

[2] = molecular target: T2, Ras guanyl-releasing protein 3 (Homo sapiens, UniProt Q8IV61); test: Activation of RasGRP3 in human Ramos cells after 30 mins by immunoblot method; assay type: cell-based
T2 sequence (Q8IV61 whole entry): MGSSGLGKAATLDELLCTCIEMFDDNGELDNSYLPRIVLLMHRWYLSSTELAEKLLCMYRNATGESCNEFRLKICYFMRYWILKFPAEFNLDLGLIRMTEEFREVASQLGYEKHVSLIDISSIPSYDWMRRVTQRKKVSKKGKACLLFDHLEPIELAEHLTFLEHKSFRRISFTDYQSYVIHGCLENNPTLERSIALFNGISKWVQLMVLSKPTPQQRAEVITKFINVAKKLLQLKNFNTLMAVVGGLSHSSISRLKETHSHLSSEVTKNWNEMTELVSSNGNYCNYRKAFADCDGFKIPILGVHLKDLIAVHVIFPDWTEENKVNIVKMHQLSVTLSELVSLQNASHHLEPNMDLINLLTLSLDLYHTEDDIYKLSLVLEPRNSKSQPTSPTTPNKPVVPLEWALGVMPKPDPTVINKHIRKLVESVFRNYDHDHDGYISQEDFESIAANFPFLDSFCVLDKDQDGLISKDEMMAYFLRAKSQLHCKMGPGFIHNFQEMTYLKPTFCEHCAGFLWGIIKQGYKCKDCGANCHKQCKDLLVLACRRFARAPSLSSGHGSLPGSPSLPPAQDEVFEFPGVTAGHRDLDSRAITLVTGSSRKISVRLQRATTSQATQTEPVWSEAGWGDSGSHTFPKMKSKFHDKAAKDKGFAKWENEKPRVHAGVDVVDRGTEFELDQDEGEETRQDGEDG
Summary of the method: (§2)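 Cells expressing GFP-RasGRP1/3 (HEK293 or LNCaP, 48 h after plating, transfected; expression checked by fluorescence 24-48 h later) or Ramos with endogenous RasGRP3 treated with half-log increasing concentrations (max 10 µM), 1000 nM PMA or DMSO, 37 °C, 30 min, 5% CO2. RasGTP by Raf1 RBD bead pulldown and anti-Pan-Ras immunoblot; pERK by western blot. Band intensities normalized to 1000 nM PMA; EC50 from n = 3.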

[3] = molecular target: Protein kinase C delta type (Homo sapiens, UniProt Q05655); test: Activation of PKCdelta (unknown origin) expressed in HEK293 cells harboring GFP-tagged RasGRP3 assessed as phosphorylation at ser299 residues after 30 mins by immunoblot method; assay type: cell-based
Sequence of Protein kinase C delta type (Q05655 whole entry): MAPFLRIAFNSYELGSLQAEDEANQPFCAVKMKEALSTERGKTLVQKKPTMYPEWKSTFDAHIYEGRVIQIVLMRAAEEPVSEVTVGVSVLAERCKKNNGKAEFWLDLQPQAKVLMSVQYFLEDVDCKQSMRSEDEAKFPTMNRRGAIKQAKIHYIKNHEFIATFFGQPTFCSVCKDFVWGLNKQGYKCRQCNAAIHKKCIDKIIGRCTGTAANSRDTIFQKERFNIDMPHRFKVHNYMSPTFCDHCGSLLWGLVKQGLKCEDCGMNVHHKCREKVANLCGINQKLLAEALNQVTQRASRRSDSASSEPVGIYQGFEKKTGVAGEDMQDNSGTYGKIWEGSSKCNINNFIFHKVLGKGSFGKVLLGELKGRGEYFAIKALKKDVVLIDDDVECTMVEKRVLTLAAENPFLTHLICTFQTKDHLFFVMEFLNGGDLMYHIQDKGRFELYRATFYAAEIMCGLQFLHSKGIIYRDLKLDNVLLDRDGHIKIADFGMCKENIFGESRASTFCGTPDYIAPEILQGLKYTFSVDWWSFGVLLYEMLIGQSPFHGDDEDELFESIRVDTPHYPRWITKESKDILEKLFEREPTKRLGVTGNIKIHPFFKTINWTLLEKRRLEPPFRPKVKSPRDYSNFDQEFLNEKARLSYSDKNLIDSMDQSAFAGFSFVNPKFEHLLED
Summary of the method: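 Cells are GFP-RasGRP3-transfected HEK293, grown in EMEM + 10% FBS. Exposed 30 min at 37 °C, 5% CO2, to half-log concentrations up to 10 µM, 1000 nM PMA or DMSO. Lysed in RIPA with protease and phosphatase inhibitors. 50 µg protein run on 10% SDS-PAGE and blotted for phospho-PKCδ S299; anti-GFP used as loading control. Signal normalised to 1000 nM PMA. EC50 is the mean of n = 3.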

[4] = molecular target: T3, RAS guanyl-releasing protein 1 (Homo sapiens, UniProt O95267); test: Activation of GFP-tagged RasGRP1 (unknown origin) expressed in human LNCAP cells assessed as ERK1/2 phosphorylation after 30 mins by immunoblot method; assay type: cell-based; summary of the method: as §2
T3 sequence (O95267 whole entry): T1 sequence (whole entry)

[5] = molecular target: T2, Ras guanyl-releasing protein 3; test: Activation of GFP-tagged RasGRP3 (unknown origin) expressed in human LNCAP cells assessed as ERK1/2 phosphorylation after 30 mins by immunoblot method; assay type: cell-based; summary of the method: as §2
[6] = organism: Homo sapiens; test: Selectivity ratio of EC50 for PKCdelta (unknown origin) expressed in HEK293 cells harboring GFP-tagged RasGRP3 to EC50 for GFP-tagged RasGRP3 (unknown origin) expressed in HEK293 cells; assay type: cell-based
Summary of the method: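 One EC50 comes from PKCδ S299 phosphorylation on immunoblot, the other from Ras-GTP pulled down on Raf1-RBD. Both signals normalised to 1000 nM PMA. EC50s above 10 µM are extrapolated.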

[7] = organism: Homo sapiens; test: Selectivity ratio of EC50 for PKCdelta in human Ramos cells expressing RasGRP3 to EC50 for RasGRP3 in human Ramos cells assessed as ERK1/2 phosphorylation; assay type: cell-based
[8] = molecular target: T4, Ras guanyl-releasing protein 3 (Homo sapiens) (UniProt Q8IV61); test: Displacement of [3H]PDBu from full length MBP-tagged human RasGRP3 expressed in Escherichia coli BL21 (DE3) after 5 mins in presence of phosphatidylserine by scintillation counting; summary of the method: as §1
T4 sequence (whole entry): T2 sequence (Q8IV61 whole entry)

Cn1cc(/C=C2\CC(CO)(COC(=O)C(C)(C)C)OC2=O)c2ccccc21 (stereo not drawn)
inhibition [1]: Active
EC50 [2]: 0.86 µM
EC50 [3]: 16.9 µM
EC50 [4]: 3.73 µM
EC50 [5]: 2.98 µM
Ratio EC50 [6]: 9.2
Ratio EC50 [7]: 4
inhibition [8]: Active
